Data set [1] has as its system P388. Description: Antineoplastic activity against mouse P388 cells allografted in CDF1 mouse assessed as host survival time at 20 mg/kg administered daily for 6 days starting 24 hrs after tumor implantation (reference value: 11.2 +/- 0.4 days). Format: functional.
The test system of data set [2] is P388. Put plainly: Antineoplastic activity against mouse P388 cells allografted in CDF1 mouse assessed as prolongation of host survival time at 20 mg/kg administered daily for 6 days starting 24 hrs after tumor implantation relative to control. The class given is functional. In a few lines: (§1)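 P388 leukemia (1×10^6 cells, intraperitoneal) in female CDF1 mice; dosing once daily for 6 consecutive days beginning 24 h post-implantation, 5-15 mice per group. Activity expressed as % T/C, the ratio of survival time of treated to untreated control animals. Daily weighing gave percent body-weight change over the treatment period as a toxicity measure.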

Data set [3] has as its system P388. Description: Antineoplastic activity against mouse P388 cells allografted in CDF1 mouse assessed as prolongation of host survival time at 5 mg/kg administered daily for 6 days starting 24 hrs after tumor implantation relative to control. The class given is functional. In a few lines: as §1
Data set [4] concerns the target Alkaline phosphatase (Escherichia coli K-12) (UniProt P00634). Description: Inhibition of Escherichia coli alkaline phosphatase assessed as p-nitrophenol formation using p-nitrophenyl phosphate as substrate up to 100 uM treated 15 mins prior to substrate addition by spectrophotometric analysis. In a few lines:
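E. coli alkaline phosphatase (0.021 unit) in 1 M Tris-HCl pH 9.0, preincubated 15 min at 37 °C with inhibitor added in 50% DMSO. Reaction started with 10^-3 M p-nitrophenyl phosphate. Initial rise in absorbance at 410 nm read at room temperature in a 1-cm cell. Controls had enzyme preincubated 15 min with 50% DMSO alone.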

In data set [5] the test system is P388. Put plainly: Antineoplastic activity against mouse P388 cells allografted in CDF1 mouse assessed as host survival time at 5 mg/kg administered daily for 6 days starting 24 hrs after tumor implantation (reference value: 11.2 +/- 0.4 days). Format: functional.
The subject of data set [6] is Mus musculus. Put plainly: Toxicity in CDF1 mouse allografted with mouse P388 cells assessed as change in body weight at 5 mg/kg administered daily for 6 days starting 24 hrs after tumor implantation (reference value: -2.4%). Format: organism-based. Also noted: dose 5 mg/kg. The conditions noted are these: in vivo.
Data set [7] deals with P388. Description: Antineoplastic activity against mouse P388 cells allografted in CDF1 mouse assessed as host survival time at 10 mg/kg administered daily for 6 days starting 24 hrs after tumor implantation (reference value: 11.2 +/- 0.4 days). Format: functional.
Data set [8] relates to P388. Put plainly: Antineoplastic activity against mouse P388 cells allografted in CDF1 mouse assessed as prolongation of host survival time at 10 mg/kg administered daily for 6 days starting 24 hrs after tumor implantation relative to control. The class given is functional. The essentials: as §1
Data set [9] is described as follows: Stability of the compound measured under neutral conditions. The class given is physicochemical.
Data set [10] can be described thus: Stability of the compound in ethanol with sodium ethoxide assessed as isomerization. Format: physicochemical.
For data set [11], the system named is Mus musculus. Put plainly: Toxicity in CDF1 mouse allografted with mouse P388 cells assessed as change in body weight at 10 mg/kg administered daily for 6 days starting 24 hrs after tumor implantation (reference value: -2.4%). Format: organism-based. Also noted: dose 10 mg/kg. The conditions noted are these: in vivo.
For data set [12], the system named is P388. Description: Antineoplastic activity against mouse P388 cells allografted in CDF1 mouse assessed as prolongation of host survival time at 2.5 mg/kg administered daily for 6 days starting 24 hrs after tumor implantation relative to control. Format: functional. In a few lines:
as §1

Data set [13] deals with Mus musculus. Description: Toxicity in CDF1 mouse allografted with mouse P388 cells assessed as change in body weight at 2.5 mg/kg administered daily for 6 days starting 24 hrs after tumor implantation (reference value: -2.4%). Format: organism-based. The arrangement: dose 2.5 mg/kg. As to conditions: in vivo.
The subject of data set [14] is P388. Description: Antineoplastic activity against mouse P388 cells allografted in CDF1 mouse assessed as host survival time at 2.5 mg/kg administered daily for 6 days starting 24 hrs after tumor implantation (reference value: 11.2 +/- 0.4 days). The class given is functional.
Data set [15] has as its system Mus musculus. Description: Toxicity in CDF1 mouse allografted with mouse P388 cells assessed as change in body weight at 20 mg/kg administered daily for 6 days starting 24 hrs after tumor implantation (reference value: -2.4%). The class given is organism-based. The arrangement: dose 20 mg/kg. The conditions noted are these: in vivo.

Activity calls are given as the source filed them. The calls are words filed in the database; no cut-off is given here.

As usually defined, the T/C is the result in the treated group divided by that in the control group, in per cent.

Alkaline phosphatase (Escherichia coli K-12), sequence (P00634 whole entry): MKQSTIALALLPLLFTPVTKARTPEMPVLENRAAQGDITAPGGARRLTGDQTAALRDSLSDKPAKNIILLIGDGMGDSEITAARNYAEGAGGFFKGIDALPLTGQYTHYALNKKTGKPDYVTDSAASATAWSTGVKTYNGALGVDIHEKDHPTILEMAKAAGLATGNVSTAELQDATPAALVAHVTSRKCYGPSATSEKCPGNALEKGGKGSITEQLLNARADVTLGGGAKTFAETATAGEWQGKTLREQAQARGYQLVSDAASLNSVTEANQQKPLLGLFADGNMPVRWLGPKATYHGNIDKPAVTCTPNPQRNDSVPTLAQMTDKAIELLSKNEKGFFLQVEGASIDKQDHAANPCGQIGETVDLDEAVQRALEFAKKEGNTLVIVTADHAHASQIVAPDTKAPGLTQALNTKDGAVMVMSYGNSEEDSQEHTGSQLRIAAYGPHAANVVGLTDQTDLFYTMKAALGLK

As to `CNC(=S)N/N=C1/CCCc2cccnc21`, the figures for the Time with P388 [1], in the data set on P388 [5] and in the data set with P388 [7] were 2 days, 12 days and 13.6 days, respectively. Besides, the T/C turned out to be 18% in the data set with P388 [2], 107% in the data set on P388 [3] and 121% in the data set on P388 [8]. Besides, the inhibition result in [4] is “inactive”. The Activity in the data set with Mus musculus [6] is reported as -7.7%; in the data set with Mus musculus [11], -10.8%. The Stability entry in data set [9] is reported as “Stable”; in data set [10], “Unstable”.

Regarding `NC(=S)N/N=C1\CCCc2cccnc21`, the values for the T/C in the data set with P388 [12], in the data set on P388 [3] and in the data set with P388 [8] were 104%, 106% and 132%, respectively. Further, the Activity is recorded as -5.3% in the data set with Mus musculus [13], -3.8% in the data set on Mus musculus [6] and -10.7% in the data set on Mus musculus [11]. Also, the inhibition result in data set [4] was “inactive”. In addition, the Time in the data set with P388 [5] was found to be 11.8 days; in the data set on P388 [7], 14.8 days; in the data set with P388 [14], 11.6 days.

On to `C=CCNC(=S)N/N=C1/CCCc2cccnc21`, for which the T/C in the data set on P388 [12] is listed as 91%; in the data set on P388 [3] it was 88%; in the data set with P388 [8] it was 70%. Moreover, the Activity in the data set on Mus musculus [13] is 4.6%; with Mus musculus [6] it was 0%; in the data set with Mus musculus [11], -6.1%. Also, in data set [4], the inhibition entry is “inactive”. Besides, the Time with P388 [5] turned out to be 9.8 days; with P388 [7] it was 7.8 days; in the data set with P388 [14] it was 10.2 days. Besides, the figures for the Stability entry in data set [9] and in data set [10] were “Stable” and “Unstable”, respectively.

On to `C=CCNC(=S)N/N=C1\CCCc2cccnc21`, for which the T/C with P388 [12] amounted to 100%; in the data set with P388 [3] it was 118%; in the data set with P388 [8] it was 125%. The Activity is recorded as 0.7% in the data set with Mus musculus [13], -8.4% in the data set with Mus musculus [6] and -9.1% in the data set on Mus musculus [11]. Also, the inhibition result in data set [4] was “inactive”. Further, the Time was 13.2 days with P388 [5], 14 days in the data set on P388 [7] and 11.2 days with P388 [14].

`CNC(=S)N/N=C1\CCCc2cccnc21`: the T/C in the data set with P388 [12] is reported as 119%; in the data set on P388 [3], 143%; in the data set on P388 [8], 18%. The Activity is -9.3% with Mus musculus [13] and -12% in the data set on Mus musculus [6]. Besides, the inhibition entry in [4] is “inactive”. Moreover, the figures for the Time in the data set with P388 [5], in the data set on P388 [7] and in the data set with P388 [14] were 16 days, 2 days and 13.4 days, respectively.

For the compound `NC(=S)N/N=C1/CCCc2cccnc21`, the Time came to 9.2 days with P388 [1], 13 days in the data set on P388 [5] and 15.8 days in the data set with P388 [7]. In addition, the figures for the Activity in the data set on Mus musculus [15], in the data set with Mus musculus [6] and in the data set on Mus musculus [11] were -30.8%, 6.7% and -21.5%, respectively. Moreover, the values for the T/C with P388 [2], in the data set with P388 [3] and with P388 [8] were 73%, 116% and 141%, respectively. Further, the inhibition result in data set [4] was “inactive”. Further, the Stability result is “Stable” in data set [9] and “Unstable” in [10].

The record behind these values is ChEMBL document CHEMBL3271941, “Synthesis of 5,6-dihydro-8(7H)-quinolinone thiosemicarbazones as potential antitumor agents” (J Med Chem, 1977).
